Measured values as given in ChEMBL document CHEMBL5724801, “EUbOPEN Chemogenomics Library - Multiplex” (2024).
Several values for one entry are separate records, joined by “and”; a condition that tells them apart may be missing. Equal values may be shown once.

System: HEK-293T
Experiment: Multiplex assay against HEK293T
Assay type: toxicity, cell-based
Settings: human
Method in brief: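 Compound was added to live cells that had been stained at seeding with Hoechst33342, BioTracker Green Microtubule Cytoskeleton Dye, MitoTracker Red and Annexin V Alexa Fluor 680, and imaging followed on a CQ1 microscope at 37°C and 5% CO2. CellPathfinder machine-learning gating divided cells into Hoechst high-intensity objects or normal cells, normal cells into healthy, pyknosed or fragmented nuclei, and pyknosed cells into mitotic or apoptotic. Tubulin, mitochondrial-mass and membrane-permeability phenotypes are per cents of healthy-nucleus cells.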

[1] = 12 h, 1 µM, compound concentration 1 uM
[2] = 12 h, 10 µM, compound concentration 10 uM
[3] = 24 h, 1 µM, compound concentration 1 uM
[4] = 24 h, 10 µM, compound concentration 10 uM
[5] = 48 h, 1 µM, compound concentration 1 uM
[6] = 48 h, 10 µM, compound concentration 10 uM

COc1ccc(-n2c(C)c([N+](=O)[O-])c3ccc(O)cc32)cc1
Population Apoptotic (%) [1]: 6.21% and 10.43% | Population Fragmented Nuclei (%) [1]: 1.16% and 7.69% | Population Hoechst High Intensity Objects (%) [1]: 0% | Population Membrane Permeable-Phenotype (%) [1]: 1.02% and 0% | Population Mitochondria Different-Phenotype (%) [1]: 36.04% and 17.65% | Population Mitotic Cells (%) [1]: 93.79% and 89.57% | Population Normal (%) [1]: 100% | Population Pyknosed Nuclei (%) [1]: 41.91% and 80.42% | Total Cell Count [1]: 346 and 143 | Population Apoptotic (%) [2]: 9.49% and 17.86% | Population Fragmented Nuclei (%) [2]: 2.91% and 1.47% | Population Hoechst High Intensity Objects (%) [2]: 0.24% and 0.73% | Population Membrane Permeable-Phenotype (%) [2]: 0.41% and 0% | Population Mitochondria Different-Phenotype (%) [2]: 38.27% and 18.18% | Population Mitotic Cells (%) [2]: 90.51% and 82.14% | Population Normal (%) [2]: 99.76% and 99.27% | Population Pyknosed Nuclei (%) [2]: 38.26% and 82.35% | Population Apoptotic (%) [3]: 11.43% and 19% | Population Fragmented Nuclei (%) [3]: 1.47% and 4.73% | Population Healthy Nuclei (%) [3]: 72.84% and 27.7% | Population Hoechst High Intensity Objects (%) [3]: 0% | Population Membrane Permeable-Phenotype (%) [3]: 0.76% and 2.44% | Population Mitochondria Different-Phenotype (%) [3]: 19.9% and 19.51% | Population Mitotic Cells (%) [3]: 88.57% and 81% | Population Normal (%) [3]: 100% | Population Pyknosed Nuclei (%) [3]: 25.69% and 67.57% | Population Apoptotic (%) [4]: 20% and 19.35% | Population Fragmented Nuclei (%) [4]: 2.53% and 2.65% | Population Healthy Nuclei (%) [4]: 71.03% and 35.76% | Population Hoechst High Intensity Objects (%) [4]: 0% and 0.66% | Population Membrane Permeable-Phenotype (%) [4]: 0.97% and 1.85% | Population Mitochondria Different-Phenotype (%) [4]: 27.18% and 12.96% | Population Mitotic Cells (%) [4]: 80% and 80.65% | Population Normal (%) [4]: 100% and 99.34% | Population Pyknosed Nuclei (%) [4]: 26.44% and 61.59% | Population Tubulin-Different-Phenotype (%) [4]: 27.51% and 11.11% | Total Cell Count [4]: 435 and 152 | Population Apoptotic (%) [5]: 9.35% and 22.41% | Population Fragmented Nuclei (%) [5]: 2.61% and 2.72% | Population Healthy Nuclei (%) [5]: 87.04% and 65.76% | Population Hoechst High Intensity Objects (%) [5]: 0.1% and 0% | Population Membrane Permeable-Phenotype (%) [5]: 3.78% and 1.65% | Population Mitochondria Different-Phenotype (%) [5]: 21% and 23.97% | Population Mitotic Cells (%) [5]: 90.65% and 77.59% | Population Normal (%) [5]: 99.9% and 100% | Population Apoptotic (%) [6]: 17.07% and 21.57% | Population Fragmented Nuclei (%) [6]: 3.71% and 2.48% | Population Healthy Nuclei (%) [6]: 84.59% and 65.84% | Population Hoechst High Intensity Objects (%) [6]: 0.14% and 0% | Population Membrane Permeable-Phenotype (%) [6]: 5.23% and 1.89% | Population Mitochondria Different-Phenotype (%) [6]: 33.9% and 25.47% | Population Mitotic Cells (%) [6]: 82.93% and 78.43% | Population Normal (%) [6]: 99.86% and 100% | Population Pyknosed Nuclei (%) [6]: 11.7% and 31.68%

O=C(Nc1cc(C(F)(F)F)cc(C(F)(F)F)c1)c1cc(Cl)ccc1O [IMD-0354]
Population Apoptotic (%) [1]: 4.35% and 3.39% | Population Fragmented Nuclei (%) [1]: 2.35% and 2.03% | Population Healthy Nuclei (%) [1]: 43.53% and 18.24% | Population Hoechst High Intensity Objects (%) [1]: 0.58% and 0% | Population Membrane Permeable-Phenotype (%) [1]: 0.68% and 0% | Population Mitotic Cells (%) [1]: 95.65% and 96.61% | Population Normal (%) [1]: 99.42% and 100% | Population Pyknosed Nuclei (%) [1]: 54.12% and 79.73% | Total Cell Count [1]: 342 and 148 | Population Apoptotic (%) [2]: 8.89% and 5.65% | Population Fragmented Nuclei (%) [2]: 4.05% and 10.2% | Population Healthy Nuclei (%) [2]: 14.86% and 5.44% | Population Hoechst High Intensity Objects (%) [2]: 1.33% and 0% | Population Membrane Permeable-Phenotype (%) [2]: 0% and 12.5% | Population Mitotic Cells (%) [2]: 91.11% and 94.35% | Population Normal (%) [2]: 98.67% and 100% | Population Pyknosed Nuclei (%) [2]: 81.08% and 84.35% | Population Tubulin-Different-Phenotype (%) [2]: 0% | Total Cell Count [2]: 225 and 147 | Population Apoptotic (%) [3]: 6.35% and 10.83% | Population Fragmented Nuclei (%) [3]: 1.67% and 0% | Population Healthy Nuclei (%) [3]: 68.26% and 25.47% | Population Hoechst High Intensity Objects (%) [3]: 0.48% and 0% | Population Membrane Permeable-Phenotype (%) [3]: 2.8% and 4.88% | Population Mitochondria Different-Phenotype (%) [3]: 4.9% and 4.88% | Population Mitotic Cells (%) [3]: 93.65% and 89.17% | Population Normal (%) [3]: 99.52% and 100% | Population Pyknosed Nuclei (%) [3]: 30.07% and 74.53% | Population Tubulin-Different-Phenotype (%) [3]: 6.99% and 2.44% | Total Cell Count [3]: 421 and 161 | Population Apoptotic (%) [4]: 5.52% and 6.29% | Population Fragmented Nuclei (%) [4]: 3.57% and 12.35% | Population Hoechst High Intensity Objects (%) [4]: 0.88% and 0% | Population Membrane Permeable-Phenotype (%) [4]: 5.71% and 0% | Population Mitochondria Different-Phenotype (%) [4]: 5.71% and 0% | Population Mitotic Cells (%) [4]: 94.48% and 93.71% | Population Normal (%) [4]: 99.12% and 100% | Population Pyknosed Nuclei (%) [4]: 80.8% and 84.12% | Population Tubulin-Different-Phenotype (%) [4]: 5.71% and 16.67% | Total Cell Count [4]: 226 and 170 | Population Apoptotic (%) [5]: 6.21% and 4.35% | Population Fragmented Nuclei (%) [5]: 1.53% and 0.99% | Population Healthy Nuclei (%) [5]: 78.27% and 53.69% | Population Hoechst High Intensity Objects (%) [5]: 0% | Population Membrane Permeable-Phenotype (%) [5]: 16.37% and 6.42% | Population Mitochondria Different-Phenotype (%) [5]: 2.49% and 3.67% | Population Mitotic Cells (%) [5]: 93.79% and 95.65% | Population Normal (%) [5]: 100% | Population Pyknosed Nuclei (%) [5]: 20.19% and 45.32% | Population Apoptotic (%) [6]: 5.97% and 5.04% | Population Fragmented Nuclei (%) [6]: 3.97% and 7.69% | Population Healthy Nuclei (%) [6]: 16.27% and 10.06% | Population Hoechst High Intensity Objects (%) [6]: 0.79% and 0% | Population Membrane Permeable-Phenotype (%) [6]: 12.2% and 5.88% | Population Mitochondria Different-Phenotype (%) [6]: 21.95% and 11.76% | Population Mitotic Cells (%) [6]: 94.03% and 94.96% | Population Normal (%) [6]: 99.21% and 100% | Population Pyknosed Nuclei (%) [6]: 79.76% and 82.25% | Total Cell Count [6]: 254 and 169
